# In ChEMBL document CHEMBL1275527, “A nonsense mutation in the ERG6 gene leads to reduced susceptibility to polyenes in a clinical isolate of Candida glabrata” (2008):
# The source made the active and inactive calls. No cut-off for these calls is given here.
# Key:
# Nakaseomyces glabratus [1] = experiment: Antifungal activity against Candida glabrata isolate 21230 with silent mutation in ERG4, ERG5 genes and nonsense mutation in ERG6 gene by Etest method; format: functional
# Nakaseomyces glabratus [2] = experiment: Antifungal activity against wild-type Candida glabrata isolate 21231 by Etest method; format: functional
# Nakaseomyces glabratus [3] = experiment: Antifungal activity against Candida glabrata isolate 21230 with silent mutations in ERG4, ERG5 genes and nonsense mutation in ERG6 gene by disk diffusion method; format: functional
# Nakaseomyces glabratus [4] = experiment: Antifungal activity against wild-type Candida glabrata isolate 21231 by disk diffusion method; format: functional
# Nakaseomyces glabratus [5] = experiment: Antifungal activity against Candida glabrata isolate 21230C by disk diffusion method; format: functional
# Summary of the method: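 The strain is the ura3 derivative of clinical isolate 21230 complemented with a centromeric plasmid carrying wild-type ERG6, tested as for the parent isolate. Isolates were maintained on YEPD agar.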
# Nakaseomyces glabratus [6] = experiment: Antifungal activity against Candida glabrata isolate 21230 at 2 mM; format: functional, organism-based
# Summary of the method: (§1)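 Compound incorporated at 2 mM into YEPD agar. Cell suspensions at 10^7 down to 10^3 cells per ml were spotted at 10 µl each, dried and incubated 48 h at 37°C. Growth was compared with spots on YEPD agar without inhibitor.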
# Nakaseomyces glabratus [7] = experiment: Antifungal activity against Candida glabrata isolate 21229 with missense mutation in ERG6 gene at 2 mM; format: functional, organism-based; summary of the method: as §1
Molecule,MIC (Nakaseomyces glabratus [1]) [µg/mL],MIC (Nakaseomyces glabratus [2]) [µg/mL],inhibition zone (IZ) (Nakaseomyces glabratus [3]) [mm],inhibition zone (IZ) (Nakaseomyces glabratus [4]) [mm],inhibition zone (IZ) (Nakaseomyces glabratus [5]) [mm],Activity (Nakaseomyces glabratus [6]),Activity (Nakaseomyces glabratus [7])
OC(Cn1cncn1)(Cn1cncn1)c1ccc(F)cc1F [FLUCONAZOLE],1,6,29,21,,,
C[C@@H]1[C@H](O)[C@@H](C)/C=C/C=C/C=C/C=C/C=C/C=C/C=C/[C@H](O[C@@H]2O[C@H](C)[C@@H](O)[C@H](N)[C@@H]2O)C[C@@H]2O[C@](O)(C[C@@H](O)C[C@@H](O)[C@H](O)CC[C@@H](O)C[C@@H](O)CC(=O)O[C@H]1C)C[C@H](O)[C@H]2C(=O)O [AMPHOTERICIN B],0.125,0.047,13,27,29,,
NYSTATIN,,,19,31,,,
CC(=O)N1CCN(c2ccc(OCC3COC(Cn4ccnc4)(c4ccc(Cl)cc4Cl)O3)cc2)CC1 (stereo not drawn) [KETOCONAZOLE],0.064,0.19,43,33,,,
Cn1c(=O)c2c(ncn2C)n(C)c1=O,,,,,,Active,Active
C[C@@H](c1ncncc1F)[C@](O)(Cn1cncn1)c1ccc(F)cc1F [VORICONAZOLE],,,39,30,,,
Clc1ccc(COC(Cn2ccnc2)c2ccc(Cl)cc2Cl)cc1 (stereo not drawn) [ECONAZOLE],,,35,25,,,
Clc1ccc(COC(Cn2ccnc2)c2ccc(Cl)cc2Cl)c(Cl)c1 (stereo not drawn) [MICONAZOLE],,,29,21,,,
